From ChEMBL document CHEMBL3425433, “Discovery of bicyclic pyrazoles as class III histone deacetylase SIRT1 and SIRT2 inhibitors” (Bioorg Med Chem Lett, 2015) come the findings set out here.

For assay [1], the target named is Histone deacetylase 1 (Homo sapiens, UniProt Q13547). Briefly: Inhibition of HDAC1 (unknown origin).
Assay [2] concerns the target Histone deacetylase 2 (Homo sapiens, UniProt Q92769). Briefly: Inhibition of HDAC2 (unknown origin).
In assay [3] the target is T1, Protein deacetylase HDAC6 (Homo sapiens) (UniProt Q9UBN7).
T1 sequence (whole entry): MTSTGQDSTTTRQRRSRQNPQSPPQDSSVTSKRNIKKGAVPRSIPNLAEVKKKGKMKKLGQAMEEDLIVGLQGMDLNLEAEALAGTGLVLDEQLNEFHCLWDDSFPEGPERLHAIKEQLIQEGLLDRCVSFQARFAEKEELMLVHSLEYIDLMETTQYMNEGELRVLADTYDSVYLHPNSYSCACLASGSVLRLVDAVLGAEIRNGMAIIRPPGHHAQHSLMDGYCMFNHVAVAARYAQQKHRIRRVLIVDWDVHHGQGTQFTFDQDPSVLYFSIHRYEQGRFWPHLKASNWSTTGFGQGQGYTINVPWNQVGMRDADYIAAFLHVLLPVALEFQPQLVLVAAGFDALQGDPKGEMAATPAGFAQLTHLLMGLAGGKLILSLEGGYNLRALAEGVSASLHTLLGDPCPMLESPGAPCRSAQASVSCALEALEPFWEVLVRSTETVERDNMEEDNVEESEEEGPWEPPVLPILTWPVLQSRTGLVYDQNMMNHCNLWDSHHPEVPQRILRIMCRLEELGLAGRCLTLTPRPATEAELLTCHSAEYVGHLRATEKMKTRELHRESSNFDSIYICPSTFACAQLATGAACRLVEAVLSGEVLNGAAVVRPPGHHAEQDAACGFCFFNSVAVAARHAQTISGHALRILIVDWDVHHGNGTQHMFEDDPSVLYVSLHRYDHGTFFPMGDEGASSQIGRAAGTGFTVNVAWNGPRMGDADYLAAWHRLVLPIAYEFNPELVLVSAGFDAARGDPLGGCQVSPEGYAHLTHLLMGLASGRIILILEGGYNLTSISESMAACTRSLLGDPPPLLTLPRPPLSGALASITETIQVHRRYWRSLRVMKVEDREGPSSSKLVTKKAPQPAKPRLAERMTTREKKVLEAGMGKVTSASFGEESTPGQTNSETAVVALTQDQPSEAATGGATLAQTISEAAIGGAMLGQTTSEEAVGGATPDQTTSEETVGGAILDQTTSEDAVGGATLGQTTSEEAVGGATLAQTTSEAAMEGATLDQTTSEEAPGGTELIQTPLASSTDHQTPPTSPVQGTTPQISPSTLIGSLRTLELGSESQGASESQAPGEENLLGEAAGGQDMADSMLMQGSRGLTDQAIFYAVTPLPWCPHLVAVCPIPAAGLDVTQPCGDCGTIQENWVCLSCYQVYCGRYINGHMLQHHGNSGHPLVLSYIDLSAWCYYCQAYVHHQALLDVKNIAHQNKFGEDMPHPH
Briefly: Inhibition of HDAC6 (unknown origin).

The target in assay [4] is T2, Histone deacetylase 8 (Homo sapiens) (UniProt Q9BY41).
T2 sequence (whole entry): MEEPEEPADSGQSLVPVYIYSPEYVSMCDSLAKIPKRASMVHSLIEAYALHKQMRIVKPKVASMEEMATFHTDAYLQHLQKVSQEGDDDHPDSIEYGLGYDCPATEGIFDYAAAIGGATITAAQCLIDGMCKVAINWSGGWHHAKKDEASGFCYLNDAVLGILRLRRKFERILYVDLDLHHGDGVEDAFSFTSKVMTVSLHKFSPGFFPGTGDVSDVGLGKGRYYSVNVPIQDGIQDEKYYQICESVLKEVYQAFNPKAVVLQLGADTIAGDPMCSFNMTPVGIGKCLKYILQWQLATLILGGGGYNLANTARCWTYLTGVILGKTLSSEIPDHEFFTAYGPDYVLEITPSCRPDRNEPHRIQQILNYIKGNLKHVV
Briefly: Inhibition of HDAC8 (unknown origin).

The target in assay [5] is T3, NAD-dependent protein deacetylase sirtuin-1 (Homo sapiens) (UniProt Q96EB6).
T3 sequence (whole entry): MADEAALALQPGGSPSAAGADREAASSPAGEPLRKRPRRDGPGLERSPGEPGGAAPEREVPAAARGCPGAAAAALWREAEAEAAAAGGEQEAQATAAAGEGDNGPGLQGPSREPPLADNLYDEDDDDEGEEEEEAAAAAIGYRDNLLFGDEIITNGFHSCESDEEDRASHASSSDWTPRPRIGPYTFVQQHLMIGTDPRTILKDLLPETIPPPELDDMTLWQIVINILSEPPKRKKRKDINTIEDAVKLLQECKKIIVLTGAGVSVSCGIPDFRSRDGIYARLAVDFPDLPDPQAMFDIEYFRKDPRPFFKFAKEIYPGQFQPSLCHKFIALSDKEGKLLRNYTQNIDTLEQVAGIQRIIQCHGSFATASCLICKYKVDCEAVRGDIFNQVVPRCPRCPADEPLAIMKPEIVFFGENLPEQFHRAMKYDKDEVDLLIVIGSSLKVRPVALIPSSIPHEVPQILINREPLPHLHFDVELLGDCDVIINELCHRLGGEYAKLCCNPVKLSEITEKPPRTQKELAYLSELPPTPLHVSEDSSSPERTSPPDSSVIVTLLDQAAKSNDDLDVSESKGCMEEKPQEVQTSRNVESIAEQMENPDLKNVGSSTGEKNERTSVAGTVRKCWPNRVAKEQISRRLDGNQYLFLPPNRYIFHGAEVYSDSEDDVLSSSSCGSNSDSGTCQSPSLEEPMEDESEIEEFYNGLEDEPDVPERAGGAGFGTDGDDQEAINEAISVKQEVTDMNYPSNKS
Put plainly: Inhibition of His-tagged human recombinant SIRT1 expressed in Escherichia coli at 20 uM using Cbz-Lys(Ac)-AMC as substrate by fluorescence assay. Put shortly: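 Fluorescence deacetylase assay with in-house Cbz-Lys(Ac)-AMC substrate. Values are means of three experiments on racemic material. Single-point lines were tested at 20 µM, and less than 20% inhibition was scored as no inhibition.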

pIC50: −log10 of the molar value. Calls of active or inactive are those of the source. The calls are words filed in the database; no cut-off is given here.

Usually inhibition stands for the percentage by which the read-out fell short of the control. Usually pIC50 stands for the negative decadic logarithm of the IC50, by convention in mol/L. Read a high pIC50 as a low IC50.

Sequence of Histone deacetylase 2 (Q92769 whole entry): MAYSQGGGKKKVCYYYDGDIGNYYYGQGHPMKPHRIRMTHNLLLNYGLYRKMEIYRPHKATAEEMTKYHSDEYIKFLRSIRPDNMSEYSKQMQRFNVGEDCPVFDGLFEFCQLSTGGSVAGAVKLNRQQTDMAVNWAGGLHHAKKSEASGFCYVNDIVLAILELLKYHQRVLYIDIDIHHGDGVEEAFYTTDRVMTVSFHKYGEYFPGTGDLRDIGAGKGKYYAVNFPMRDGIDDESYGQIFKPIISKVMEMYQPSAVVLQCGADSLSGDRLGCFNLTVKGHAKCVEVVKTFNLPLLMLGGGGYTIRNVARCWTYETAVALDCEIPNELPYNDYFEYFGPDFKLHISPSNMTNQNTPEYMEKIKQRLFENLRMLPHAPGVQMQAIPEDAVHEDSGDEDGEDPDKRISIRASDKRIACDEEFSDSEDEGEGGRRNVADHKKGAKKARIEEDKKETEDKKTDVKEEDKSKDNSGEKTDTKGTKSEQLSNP
Sequence of Histone deacetylase 1 (Q13547 whole entry): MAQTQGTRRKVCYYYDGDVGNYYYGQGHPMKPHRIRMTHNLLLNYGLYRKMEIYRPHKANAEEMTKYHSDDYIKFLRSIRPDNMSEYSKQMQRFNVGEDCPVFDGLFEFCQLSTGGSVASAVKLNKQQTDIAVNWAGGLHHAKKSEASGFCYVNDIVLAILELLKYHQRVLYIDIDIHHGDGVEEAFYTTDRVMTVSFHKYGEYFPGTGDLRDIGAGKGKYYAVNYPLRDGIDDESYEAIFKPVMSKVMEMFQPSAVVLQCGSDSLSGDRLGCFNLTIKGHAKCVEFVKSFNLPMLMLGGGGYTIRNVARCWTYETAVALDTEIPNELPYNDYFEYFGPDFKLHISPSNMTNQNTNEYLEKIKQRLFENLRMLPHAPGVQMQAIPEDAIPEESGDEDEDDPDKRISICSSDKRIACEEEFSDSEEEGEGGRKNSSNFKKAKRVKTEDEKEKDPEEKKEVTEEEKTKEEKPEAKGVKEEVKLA

For `NC(=O)C1CCCc2c(-c3ccc(Br)cc3)n[nH]c21` (racemic), the inhibition entry in assay [1], in assay [2], in assay [3] and in assay [4] was “inactive” each time.
For the compound `NC(=O)C1CCCc2c(-c3ccc(C(F)(F)F)cc3)n[nH]c21` (racemic), the inhibition in assay [5] was under 20%. For the same compound, the inhibition result in assay [1], in assay [2], in assay [3] and in assay [4] was “inactive” each time.
For the compound `NC(=O)C1CCCCc2c(-c3ccc(Cl)cc3)n[nH]c21` (racemic), the inhibition entry in assay [1], in assay [2], in assay [3] and in assay [4] was “inactive” throughout.
With `Cn1c(-c2n[nH]c3c2CC(C)(C)CC3C(N)=O)cc2ccccc21` (racemic), the inhibition in assay [5] is under 20%. The inhibition entry in assay [1], in assay [2], in assay [3] and in assay [4] was “inactive” each time.
For `NC(=O)C1CCCc2c(-c3ccc(Cl)cc3)n[nH]c21` (racemic), the inhibition result in assay [1], in assay [2], in assay [3] and in assay [4] was “inactive” in each case.
With `COc1ccc(-c2n[nH]c3c2CCCC3C(N)=O)cc1` (racemic), the inhibition in assay [5] was under 20%. In addition, the inhibition entry in assay [1], in assay [2], in assay [3] and in assay [4] was “inactive” throughout.
As to `NC(=O)C1CCCc2c(-c3nc4ccccc4s3)n[nH]c21` (racemic), the inhibition result in assay [1], in assay [2], in assay [3] and in assay [4] was “inactive” in each case.
With `CC1(C)CCC(C(N)=O)c2[nH]nc(-c3ccc(Cl)cc3)c21` (racemic), the inhibition in assay [5] is under 20%. Further, the inhibition entry in assay [1], in assay [2], in assay [3] and in assay [4] was “inactive” in each case.
Turning to `NC(=O)C1CCCCCc2c(-c3ccc(Cl)cc3)n[nH]c21` (racemic), the inhibition in assay [5] came to 28%. Moreover, the inhibition entry in assay [1], in assay [2], in assay [3] and in assay [4] was “inactive” in each case.
Consider `NC(=O)C1CCCc2c(-c3ccc(Cl)c(F)c3)n[nH]c21` (racemic), for which the inhibition entry in assay [1], in assay [2], in assay [3] and in assay [4] was “inactive” throughout.
Take `CCOC(=O)C1CCCc2c(-c3ccc(Cl)c(F)c3)n[nH]c21` (racemic): the inhibition in assay [5] was under 20%. For the same compound, the inhibition result in assay [1], in assay [2], in assay [3] and in assay [4] was “inactive” each time.
On to `NC(=O)C1CCCc2c(-c3ccccc3Cl)n[nH]c21` (racemic), for which the inhibition in assay [5] is under 20%. Moreover, the inhibition result in assay [1], in assay [2], in assay [3] and in assay [4] was “inactive” throughout.
In the case of `CC1(C)Cc2c(-c3ccc(Br)cc3)n[nH]c2C(C(N)=O)C1` (racemic), in assay [5], the inhibition came out at 56%. Moreover, the inhibition result in assay [1], in assay [2], in assay [3] and in assay [4] was “inactive” each time.
With `Cc1ccc(-c2n[nH]c3c2CCCC3C(N)=O)cc1` (racemic), the inhibition result in assay [1], in assay [2], in assay [3] and in assay [4] was “inactive” in each case.
Consider `NC(=O)C1CCCc2c(-c3cccs3)n[nH]c21` (racemic), for which the inhibition in assay [5] was determined as 47%. Further, the inhibition entry in assay [1], in assay [2], in assay [3] and in assay [4] was “inactive” throughout.
Regarding `NC(=O)C1CCCc2c(-c3csc4ccccc34)n[nH]c21` (racemic), the inhibition in assay [5] was 48%. For the same compound, the inhibition result in assay [1], in assay [2], in assay [3] and in assay [4] was “inactive” in each case.
`CC1(C)Cc2c(-c3ccc(Cl)cc3)n[nH]c2C(C(N)=O)C1` (racemic): the inhibition result in assay [1], in assay [2], in assay [3] and in assay [4] was “inactive” each time.
As for `NC(=O)C1CCCc2c(-c3ccc(Cl)c(Cl)c3)n[nH]c21` (racemic), the pIC50 in assay [1] and in assay [2] was under 5.00 each time.
In the case of `NC(=O)C1CCCc2c(-c3cc4ccccc4s3)n[nH]c21` (racemic), the inhibition result in assay [1], in assay [2], in assay [3] and in assay [4] was “inactive” throughout.
As for `NC(=O)C1CCCc2c(-c3cc4ccccc4o3)n[nH]c21` (racemic), the inhibition entry in assay [1], in assay [2], in assay [3] and in assay [4] was “inactive” throughout.
With `NC(=O)C1CCCc2c(-c3cc(Br)cs3)n[nH]c21` (racemic), the inhibition entry in assay [1], in assay [2], in assay [3] and in assay [4] was “inactive” throughout.
For `Cn1c(-c2n[nH]c3c2CCCC3C(N)=O)cc2ccccc21` (racemic), the inhibition result in assay [1], in assay [2], in assay [3] and in assay [4] was “inactive” in each case.
